From ChEMBL document CHEMBL4251566 (Eur J Med Chem, 2018)

Legend:
Mus musculus = experiment: Toxicity in CB17/SCID mouse xenografted with Ramos cells assessed as change in body weight at 60 mg/kg, po qd for 14 days; assay type: organism-based; details: in vivo, 336 h
Summary of the method: (§1)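 Female CB17/SCID mice, 5–6 weeks old and 20–25 g, received 3×10⁶ Ramos cells in 0.1 mL PBS subcutaneously in the right axilla. From day 3 after implantation, dosing was oral at 30 or 60 mg/kg for 14 days; vehicle controls got oral 25% PEG-400. Tumor volume was A×B²/2 from caliper diameters. Tumor weight was taken at sacrifice, and body weight was tracked. n = 5.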

[1] = molecular target: T1, Tyrosine-protein kinase JAK3 (Homo sapiens) (UniProt P52333); experiment: Inhibition of JAK3 in human NAMALWA cells assessed as reduction in STAT3 phosphorylation after 48 hrs by immunoblot analysis; assay type: cell-based
T1 sequence (whole entry): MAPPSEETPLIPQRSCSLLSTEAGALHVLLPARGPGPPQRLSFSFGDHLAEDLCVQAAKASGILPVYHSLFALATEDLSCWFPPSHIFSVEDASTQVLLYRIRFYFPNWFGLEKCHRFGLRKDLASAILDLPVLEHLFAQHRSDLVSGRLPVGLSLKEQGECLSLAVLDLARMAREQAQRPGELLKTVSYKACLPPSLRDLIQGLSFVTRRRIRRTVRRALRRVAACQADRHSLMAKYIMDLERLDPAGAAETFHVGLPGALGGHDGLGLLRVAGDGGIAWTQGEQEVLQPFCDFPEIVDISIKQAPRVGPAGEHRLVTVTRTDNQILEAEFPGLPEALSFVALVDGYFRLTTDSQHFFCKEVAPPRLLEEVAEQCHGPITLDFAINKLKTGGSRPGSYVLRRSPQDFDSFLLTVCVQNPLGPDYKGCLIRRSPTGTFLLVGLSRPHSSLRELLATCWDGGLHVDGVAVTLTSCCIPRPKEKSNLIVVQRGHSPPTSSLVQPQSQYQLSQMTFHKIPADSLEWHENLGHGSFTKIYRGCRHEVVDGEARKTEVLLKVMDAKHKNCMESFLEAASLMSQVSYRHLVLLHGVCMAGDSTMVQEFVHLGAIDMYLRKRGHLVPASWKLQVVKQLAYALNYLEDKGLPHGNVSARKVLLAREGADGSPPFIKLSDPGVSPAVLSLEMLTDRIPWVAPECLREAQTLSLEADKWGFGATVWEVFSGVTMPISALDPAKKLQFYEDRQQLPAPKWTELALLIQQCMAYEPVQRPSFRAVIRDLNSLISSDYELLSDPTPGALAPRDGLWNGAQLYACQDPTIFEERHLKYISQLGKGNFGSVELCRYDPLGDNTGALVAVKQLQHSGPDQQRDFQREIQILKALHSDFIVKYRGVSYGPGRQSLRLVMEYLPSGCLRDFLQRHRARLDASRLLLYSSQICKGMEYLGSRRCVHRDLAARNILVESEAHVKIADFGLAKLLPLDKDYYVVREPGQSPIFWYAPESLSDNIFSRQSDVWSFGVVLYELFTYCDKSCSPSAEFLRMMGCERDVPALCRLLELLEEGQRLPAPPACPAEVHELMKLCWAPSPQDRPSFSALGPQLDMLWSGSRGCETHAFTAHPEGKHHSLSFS
Summary of the method: (§2)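 Namalwa cells were treated with 1, 5 or 10 µM for 48 h. Lysates were cleared at 14,000 g for 15 min at 4 °C, and 50 µg of protein was run on 8–12% SDS-PAGE and transferred to PVDF. Membranes were blocked in 5% milk for 2 h and incubated with primary antibody overnight at 4 °C. Detection was by ECL, with band IOD normalized to β-actin.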

Ramos [2] = experiment: Induction of apoptosis in human Ramos cells assessed as early apoptotic cells at 20 uM after 72 hrs by Annexin V-FITC/propidium iodide staining based flow cytometry (reference value: 0.0%); assay type: functional
NAMALVA = experiment: Antiproliferative activity against human NAMALWA cells after 72 hrs by CCK-8 assay; assay type: functional, cell-based
Summary of the method: (§3)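 CCK-8 viability assay. Cells were seeded at 3000/well in RPMI-1640 with 10% FBS at 37 °C, 5% CO2, for 4 h before treatment. Exposure was 72 h at five concentrations (1.25, 5, 10, 20, 40 µM), each in five replicates. Absorbance was read at 450 nm. IC50 came from dose-response curves, as the mean of at least three separate experiments.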

Ramos [3] = experiment: Induction of apoptosis in human Ramos cells assessed as total apoptosis rate at 5 uM after 72 hrs by Annexin V-FITC/propidium iodide staining based flow cytometry relative to control
Ramos [4] = experiment: Antiproliferative activity against human Ramos cells at 1.25 to 40 uM by CCK-8 assay; assay type: functional, cell-based; details: TDE = time-dependent effect; summary of the method: as §3
Ramos [5] = experiment: Induction of apoptosis in human Ramos cells assessed as late apoptotic cells at 20 uM after 72 hrs by Annexin V-FITC/propidium iodide staining based flow cytometry (reference value: 0.5%); assay type: functional
Ramos [6] = experiment: Induction of apoptosis in human Ramos cells assessed as necrotic cells at 20 uM after 72 hrs by Annexin V-FITC/propidium iodide staining based flow cytometry (reference value: 0.7%); assay type: functional
Ramos [7] = experiment: Antitumor activity against human Ramos cells xenografted in CB17/SCID mouse assessed as tumor growth inhibition at 60 mg/kg, po qd for 14 days; assay type: functional; details: 336 h, read-out: TGI; summary of the method: as §1
Ramos [8] = experiment: Induction of apoptosis in human Ramos cells assessed as necrotic cells at 10 uM after 72 hrs by Annexin V-FITC/propidium iodide staining based flow cytometry (reference value: 0.7%); assay type: functional
Ramos [9] = experiment: Antitumor activity against human Ramos cells xenografted in CB17/SCID mouse assessed as tumor growth inhibition at 30 mg/kg, po qd for 14 days; assay type: functional; details: 336 h, read-out: TGI; summary of the method: as §1
Ramos [10] = experiment: Induction of apoptosis in human Ramos cells assessed as viable cells at 20 uM after 72 hrs by Annexin V-FITC/propidium iodide staining based flow cytometry (reference value: 98.7%); assay type: functional; details: read-out: Activity
Ramos [11] = experiment: Induction of apoptosis in human Ramos cells assessed as viable cells at 5 uM after 72 hrs by Annexin V-FITC/propidium iodide staining based flow cytometry (reference value: 98.7%); assay type: functional; details: read-out: Activity
[12] = molecular target: T2, Tyrosine-protein kinase BTK (Homo sapiens, UniProt Q06187); experiment: Inhibition of BTK phosphorylation in human NAMALWA cells after 48 hrs by immunoblot analysis; assay type: cell-based; summary of the method: as §2
Ramos [13] = experiment: Induction of apoptosis in human Ramos cells assessed as late apoptotic cells at 10 uM after 72 hrs by Annexin V-FITC/propidium iodide staining based flow cytometry (reference value: 0.5%); assay type: functional
Ramos [14] = experiment: Antiproliferative activity against human Ramos cells assessed as inhibition of cell viability at 20 uM after 72 hrs by CCK-8 assay; assay type: functional; summary of the method: as §3
Raji = experiment: Antiproliferative activity against human Raji cells after 72 hrs by CCK-8 assay; assay type: functional, cell-based; summary of the method: as §3
[15] = molecular target: T2, Tyrosine-protein kinase BTK; experiment: Inhibition of recombinant full-length N-terminal His-tagged human BTK expressed in baculovirus infected Sf9 insect cells using Poly(4:1 Glu,Tyr) peptide substrate incubated for 60 mins by ADP-Glo luminescence assay
Ramos [16] = experiment: Induction of apoptosis in human Ramos cells assessed as late apoptotic cells at 5 uM after 72 hrs by Annexin V-FITC/propidium iodide staining based flow cytometry (reference value: 0.5%); assay type: functional

T2 sequence (Q06187 whole entry): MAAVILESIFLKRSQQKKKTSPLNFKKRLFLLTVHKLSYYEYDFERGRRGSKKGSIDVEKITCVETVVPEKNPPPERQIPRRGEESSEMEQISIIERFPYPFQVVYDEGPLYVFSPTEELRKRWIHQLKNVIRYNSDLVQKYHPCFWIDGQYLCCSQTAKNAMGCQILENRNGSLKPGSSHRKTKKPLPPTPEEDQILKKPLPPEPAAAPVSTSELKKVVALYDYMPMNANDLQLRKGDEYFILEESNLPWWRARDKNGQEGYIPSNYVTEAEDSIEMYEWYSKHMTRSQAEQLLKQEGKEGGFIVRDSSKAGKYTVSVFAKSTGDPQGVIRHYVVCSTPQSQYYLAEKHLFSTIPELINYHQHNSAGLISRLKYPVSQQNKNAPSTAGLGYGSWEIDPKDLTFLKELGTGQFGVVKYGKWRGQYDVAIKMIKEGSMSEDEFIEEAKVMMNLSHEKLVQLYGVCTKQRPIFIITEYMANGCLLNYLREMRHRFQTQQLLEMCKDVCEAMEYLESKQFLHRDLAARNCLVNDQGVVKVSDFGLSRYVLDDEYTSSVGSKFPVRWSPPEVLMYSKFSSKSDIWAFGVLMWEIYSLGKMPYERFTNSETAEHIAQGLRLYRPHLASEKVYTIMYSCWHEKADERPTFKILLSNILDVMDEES

| inhibition [1] | inhibition [12] | IC50 (Raji) | IC50 [15] | SMILES | Activity (Mus musculus) | Activity (Ramos [2]) | IC50 (NAMALVA) | Activity (Ramos [3]) | Activity (Ramos [4]) | Activity (Ramos [5]) | Activity (Ramos [6]) | inhibition in vivo at 60 mg/kg (Ramos [7]) | Activity (Ramos [8]) | inhibition in vivo at 30 mg/kg (Ramos [9]) | viability at 20 µM (Ramos [10]) | viability at 5 µM (Ramos [11]) | Activity (Ramos [13]) | inhibition at 20 µM (Ramos [14]) | Activity (Ramos [16]) |
| --- | --- | --- | --- | --- | --- | --- | --- | --- | --- | --- | --- | --- | --- | --- | --- | --- | --- | --- | --- |
| Dose-dependent effect | Dose-dependent effect | 8.89 µM | 0.0008 µM | C=CC(=O)Nc1cccc(Nc2nc(Nc3ccc(OCC(=O)N4CCOCC4)c(Cl)c3)ncc2Cl)c1 | <= 5% | 65.1% | 6.45 µM | 61.8% | Tde | 14.4% | 0.4% | 36.6% | 1.1% | 24.4% | 20.1% | 37.2% | 10.9% | 91% | 7% |
| Dose-dependent effect | Dose-dependent effect | 9.32 µM | 0.0006 µM | C=CC(=O)Nc1cccc(Nc2nc(Nc3ccc(OCCCN4CCOCC4)cc3)ncc2Cl)c1 | <= 5% | 61.6% | 8.23 µM | 59% | Tde | 18.6% | 3.5% | 47.5% | 2.7% | 36.6% | 16.3% | 34.4% | 9.6% | 91% | 8.2% |
